Source: PubChem BioAssay
Fibroblast inh – blocks proliferation of human lung fibroblasts; LL 47 human lung fibroblast viability, ATP luminescence; stronger effect = lower value; viability, % at 10 µM; actives 1.1% (n = 85,000); AID 719;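 active means viability at or below 50% in the single dose screen; inactive means viability above 50%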;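 further: compound exposure lasted 72 h before the ATP readout; 100% = median luminescence of untreated cell-only wells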
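Material: Human LL 47 lung fibroblast cells | Input: 1,150 cells/well | Buffer or medium: IMEM plus 15% FBS | Compound dosing: 0.1% DMSO in all compound wells | Times: Overnight cell rest, 72 h compound treatment at 37 °C | Signal: CellTiter-Glo luminescence measuring cellular ATP | Measure: % viability versus median cells-only luminescence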
HUVEC prolif 384 – inhibitors of human endothelial cell proliferation. HUVEC proliferation, CellTiter-Glo luminescence, 72 h; stronger effect = lower value. viability, % at 10 µM (by protocol). actives 1.1% (n = 86,000). AID 648;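 active means viability at or below 30%; inactive means viability above 30%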;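 further: 100% = median luminescence of DMSO-only cell control wells on each plate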
bCat KO growth – beta-catenin-lacking colon tumor cell growth suppression. HCT116 beta-catenin knockout viability, CellTiter-Glo, 60 h; stronger effect = lower value. viability, % at 10 µM. actives 1.5% (n = 140,000);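 active means viability at or under a set limit, the compound median less 4 SD, cut at about 6% in these data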;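 further: 0% = Hyamine 1622 control at 20 µM and 100% = untreated cell control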
PTEN del growth – PTEN-deleted cell growth suppression | HCT116 PTEN-null viability, CellTiter-Glo, 60 h; stronger effect = lower value | viability, % at 10 µM | actives 1.2% (n = 140,000) | AID 827;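 active means viability at or below a set limit, 4 SD under the median of all tested compounds, cut at about 3.7% in these data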;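 further: PTEN knockout HCT116 line with beta catenin targeted HCT116 as companion control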
H69AR growth 86K – blocks growth of human H69AR lung tumor cells; H69AR lung tumor viability, ATP luminescence, 72 h; stronger effect = lower value; viability, % at 10 µM; actives 6% (n = 85,000); AID 598;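 active means viability at or below 40%; inactive means viability above 40%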;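 further: multidrug resistant small cell line overexpressing MRP-1 efflux transporter; 100% = mean luminescence of untreated control wells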
* marks the source's active call; other numbers are inactive results; . = no result given. The entries come from a sample that favours hits as a whole.

SMILES	Fibroblast inh	HUVEC prolif 384	bCat KO growth	PTEN del growth	H69AR growth 86K
CCc1nc(SCC(=O)Nc2cc(C)on2)c2c(C)c(C)sc2n1	87	88	105	96	90
O=[N+]([O-])c1ccc(NNC(=S)Nc2ccc(F)cc2)cc1	87	59	67	78	14*
CCNc1nc(NCC)n2c(SC(C(=O)Nc3cc(C)ccc3OC)c3ccccc3)nnc2n1 (stereo not drawn)	.	.	65	63	.
N/C(=N\OC(=O)Nc1ccc(Cl)cc1)c1ncc(C(F)(F)F)cc1Cl	106	67	78	84	32*
COc1ccc(-c2nnc(SCC(=O)NC3CCCc4ccccc43)n2N)cc1 (stereo not drawn)	.	.	80	95	.
COc1ccc(C(=O)c2sc(NC(C)C)nc2N)cc1OC	104	106	70	59	81
Cn1c(=O)c(C(=O)Nc2cccnc2)c(O)c2ccccc21	78	44	.	.	12*
COc1cccc(C(=O)Oc2ccccc2/C=C\C(=O)c2cc3ccccc3o2)c1	.	.	2.2*	1.1*	.
COc1ccc(Cl)cc1NC(=S)NCc1ccc(S(N)(=O)=O)cc1	.	.	87	87	.
O=c1oc2ccccc2cc1-c1csc(Nc2nc3c(F)cccc3s2)n1	.	.	5.1*	2.5*	.
O=C(Cc1sc(-c2ccccc2)nc1-c1ccccc1)Nc1ccc(Cl)cc1	67	50	30	33	20*
CCOc1cc(-c2noc(-c3ccncc3)n2)cc(Br)c1OC	109	65	89	85	20*
COc1cc2[nH]c(=O)n(CCC(=O)N3CCN(c4cccc(C)c4C)CC3)c(=O)c2cc1OC	89	44	96	99	2.4*
Cc1ccc2c(c1)c1c3n2CCN=C3CCC1	98	83	94	85	92
COC(=O)c1c(NC(=O)c2nc3ccccc3s2)sc2c1CCN(C(C)=O)C2	3.4*	4.2*	90	72	44
CC(C)OCCCNC(=O)c1c(N)n(/N=C/c2ccccn2)c2nc3ccccc3nc12	102	76	61	53	23*
COc1ccc(C2=Nn3c(nnc3-c3ccccc3)SC2)cc1OC	94	91	87	94	84
CCCCn1c(NC(=S)Nc2ccccc2)nc2ccccc21	.	.	41	30	.
C=CCn1c(SCC(=O)Nc2sccc2C(N)=O)nc2ccc(Cl)cc2c1=O	84	57	51	32	17*
Cc1ccc(/C=N/Nc2ncc(Cl)cc2Cl)s1	47*	62	36	41	50
CCC(C)n1ncn(-c2ccc(N3CCN(c4ccc(OC)cc4)CC3)cc2)c1=O (stereo not drawn)	.	.	93	95	.
C=CCn1c(O)c(N=NC(=S)Nc2ccc(OC)cc2)c2ccccc21	54	50	18	11	35*
CCC(C(=O)O/N=C(\N)c1ccccc1)c1ccccc1 (stereo not drawn)	74	75	85	93	1.2*
CCC1CSC(Nc2ccc(C(=O)/C=C/c3ccc(Br)cc3)cc2)=N1 (stereo not drawn)	.	.	5.4*	2.8*	.
CCc1ccc(C2C(C#N)=C(N)C(C#N)(C#N)C3=CCC(C(C)(C)C)CC32)cc1 (stereo not drawn)	64	2.3*	57	58	79
SMILES	Fibroblast inh	HUVEC prolif 384	bCat KO growth	PTEN del growth	H69AR growth 86K
COC(=O)c1ccc(Cl)cc1NC(=O)/C=C/c1ccc(C)o1	.	.	92	98	.
Cc1ccccc1NC(=O)N(CCc1nc2ccccc2[nH]1)Cc1ccccc1	99	68	94	81	16*
CCn1cc(C(=O)NCc2ccco2)c(=O)c2cc(S(=O)(=O)N3CC(C)CC(C)C3)ccc21 (stereo not drawn)	66	22*	48	70	68
CC(OCCN1CCCC1)(c1ccc(F)cc1)c1ccc(F)cc1	.	.	52	52	.
COc1ccc(NC(=O)c2cc3c(-c4ccc(OC)c(OC)c4)nn(C)c3s2)cc1OC	78	54	57	54	9.7*
COc1ccc(C(=O)c2ccc(N(C)C)cc2)c(OC)c1	.	.	9	9	.
O=[N+]([O-])c1ccc(Cl)c(/C=N/n2c(-c3cccnc3)n[nH]c2=S)c1	.	.	8	10	.
CC1=NOC(=O)/C1=C\c1ccc(-c2cccc(Cl)c2)o1	8.0*	42	1.1*	3.7*	1.1*
